Experimental data from ChEMBL document CHEMBL3763115, “Silibinin derivatives as anti-prostate cancer agents: Synthesis and cell-based evaluations” (Eur J Med Chem, 2016).

How the values were obtained:
[1] = test system: LNCaP; assay: Antiproliferative activity against human LNCAP cells assessed as reduction in cell viability after 3 days by WST-1 cell proliferation assay; assay type: functional, cell-based; conditions: 72 h
Method in brief: (§1)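 Cells from ATCC; PC-3 and LNCaP grown in RPMI-1640, DU145 in EMEM, each with 10% FBS and 1% penicillin/streptomycin, 37 °C, 5% CO2. 3,200 cells per well, treated at 5 concentrations for 3 days with 0.25% DMSO as vehicle control. WST-1 reagent added, 3 h at 37 °C, absorbance read at 430 nm. IC50 from linear fit of at least five doses, mean of at least triplicates.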

[2] = Antiproliferative activity against human DU145 cells assessed as reduction in cell viability after 3 days by WST-1 cell proliferation assay; assay type: functional, cell-based; conditions: DU-145, 72 h; method in brief: as §1
[3] = Antiproliferative activity against human PC3 cells assessed as reduction in cell viability after 3 days by WST-1 cell proliferation assay; assay type: functional, cell-based; conditions: PC-3, 72 h; method in brief: as §1
[4] = test system: LNCaP; assay: Potency index, ratio of silibinin IC50 to compound IC50 for antiproliferative activity against human LNCAP cells; assay type: functional
Method in brief: (§2)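 Ratio of silibinin IC50 to derivative IC50. Both come from the 3-day WST-1 assay run in parallel (5 doses, absorbance at 430 nm, IC50 from linear fit, at least triplicates).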

[5] = Potency index, ratio of silibinin IC50 to compound IC50 for antiproliferative activity against human DU145 cells; assay type: functional, DU-145; method in brief: as §2
[6] = Potency index, ratio of silibinin IC50 to compound IC50 for antiproliferative activity against human PC3 cells; assay type: functional, PC-3; method in brief: as §2

IC50 [1] [µM] | SMILES | IC50 [2] [µM] | IC50 [3] [µM] | Ratio IC50 [4] | Ratio IC50 [5] | Ratio IC50 [6]
> 100 | COc1cc(C2Oc3cc(-c4oc5cc(OCc6ccccc6)cc(O)c5c(=O)c4OCc4ccccc4)ccc3OC2CO)ccc1O (stereo unspecified) | > 100 | > 100 | <1 | <1 | <1
0.35 | CCOc1cc(O)c2c(c1)O[C@H](c1ccc3c(c1)OC(c1ccc(O)c(OC)c1)C(CO)O3)[C@@H](O)C2=O (stereo partly specified) | 27.7 | 16.1 | 123 | 3 | 5
3.71 | COc1cc(C2Oc3cc(-c4oc5cc(OCc6ccccc6)cc(O)c5c(=O)c4O)ccc3OC2CO)ccc1O (stereo unspecified) | 8.97 | 7.98 | 12 | 10 | 9
4.01 | CCCCCCOc1cc(O)c2c(=O)c(O)c(-c3ccc4c(c3)OC(c3ccc(O)c(OC)c3)C(CO)O4)oc2c1 (stereo unspecified) | 8.84 | 6.94 | 11 | 11 | 10
4.62 | CCCCCOc1cc(O)c2c(=O)c(O)c(-c3ccc4c(c3)OC(c3ccc(O)c(OC)c3)C(CO)O4)oc2c1 (stereo unspecified) | 6.92 | 6.05 | 9 | 14 | 12
6.88 | COc1cc(O)c2c(=O)c(OC)c(-c3ccc4c(c3)OC(c3ccc(O)c(OC)c3)C(CO)O4)oc2c1 (stereo unspecified) | 22.2 | 15.3 | 6 | 4 | 5
1.65 | CCCCCCOc1cc(O)c2c(c1)O[C@H](c1ccc3c(c1)OC(c1ccc(O)c(OC)c1)C(CO)O3)[C@@H](O)C2=O (stereo partly specified) | 11.3 | 5.97 | 26 | 8 | 12
2.76 | COc1cc(O)c2c(=O)c(O)c(-c3ccc4c(c3)OC(c3ccc(O)c(OC)c3)C(CO)O4)oc2c1 (stereo unspecified) | 7.92 | 2.39 | 16 | 12 | 30
4.81 | CCCCCCCOc1cc(O)c2c(=O)c(O)c(-c3ccc4c(c3)OC(c3ccc(O)c(OC)c3)C(CO)O4)oc2c1 (stereo unspecified) | 7.49 | 7.09 | 9 | 12 | 10
0.44 | COc1cc(O)c2c(c1)O[C@H](c1ccc3c(c1)OC(c1ccc(O)c(OC)c1)C(CO)O3)[C@@H](O)C2=O (stereo partly specified) | 25.1 | 12.4 | 98 | 4 | 6
3.19 | CCCCOc1cc(O)c2c(=O)c(O)c(-c3ccc4c(c3)OC(c3ccc(O)c(OC)c3)C(CO)O4)oc2c1 (stereo unspecified) | 5.81 | 4.55 | 13 | 16 | 16
46.6 | CCCCOc1cc(O)c2c(=O)c(OCCCC)c(-c3ccc4c(c3)OC(c3ccc(O)c(OC)c3)C(CO)O4)oc2c1 (stereo unspecified) | 36.5 | 45.8 | 1 | 3 | 2
2.51 | CCCCOc1cc(O)c2c(c1)O[C@H](c1ccc3c(c1)OC(c1ccc(O)c(OC)c1)C(CO)O3)[C@@H](O)C2=O (stereo partly specified) | 12 | 5.38 | 17 | 8 | 14

Further lines, the compound ahead of its results:

SMILES | IC50 [1] [µM] | IC50 [2] [µM] | IC50 [3] [µM] | Ratio IC50 [4] | Ratio IC50 [5] | Ratio IC50 [6]
CCCCCCCOc1cc(O)c2c(c1)O[C@H](c1ccc3c(c1)OC(c1ccc(O)c(OC)c1)C(CO)O3)[C@@H](O)C2=O (stereo partly specified) | 4.57 | 17.4 | 10.9 | 9 | 5 | 7
CCCCCCOc1cc(O)c2c(=O)c(OCCCCCC)c(-c3ccc4c(c3)OC(c3ccc(O)c(OC)c3)C(CO)O4)oc2c1 (stereo unspecified) | > 100 | > 100 | > 100 | <1 | <1 | <1
CCOc1cc(O)c2c(=O)c(OCC)c(-c3ccc4c(c3)OC(c3ccc(O)c(OC)c3)C(CO)O4)oc2c1 (stereo unspecified) | 5.57 | 10.4 | 8.5 | 8 | 9 | 9
CCCCCOc1cc(O)c2c(=O)c(OCCCCC)c(-c3ccc4c(c3)OC(c3ccc(O)c(OC)c3)C(CO)O4)oc2c1 (stereo unspecified) | 28.7 | 28.7 | 52.1 | 1 | 3 | 1
CCCOc1cc(O)c2c(=O)c(O)c(-c3ccc4c(c3)OC(c3ccc(O)c(OC)c3)C(CO)O4)oc2c1 (stereo unspecified) | 4.41 | 5.36 | 4.69 | 10 | 17 | 15
CCCOc1cc(O)c2c(=O)c(OCCC)c(-c3ccc4c(c3)OC(c3ccc(O)c(OC)c3)C(CO)O4)oc2c1 (stereo unspecified) | 11 | 20.6 | 17.4 | 4 | 5 | 5
COc1cc(C2Oc3cc([C@H]4Oc5cc(OCc6ccccc6)cc(O)c5C(=O)[C@@H]4O)ccc3OC2CO)ccc1O (stereo partly specified) | 2.04 | 8.77 | 5.29 | 21 | 11 | 14
CCCCCCCOc1cc(O)c2c(=O)c(OCCCCCCC)c(-c3ccc4c(c3)OC(c3ccc(O)c(OC)c3)C(CO)O4)oc2c1 (stereo unspecified) | > 100 | > 100 | > 100 | <1 | <1 | <1
COc1cc(C2Oc3cc([C@H]4Oc5cc(O)cc(O)c5C(=O)[C@@H]4O)ccc3OC2CO)ccc1O (stereo partly specified) [SILIBININ] | 43 | 93.3 | 72.7 | – | – | –
CCCCCOc1cc(O)c2c(c1)O[C@H](c1ccc3c(c1)OC(c1ccc(O)c(OC)c1)C(CO)O3)[C@@H](O)C2=O (stereo partly specified) | 1.78 | 8.93 | 6.17 | 24 | 10 | 12
CCCOc1cc(O)c2c(c1)O[C@H](c1ccc3c(c1)OC(c1ccc(O)c(OC)c1)C(CO)O3)[C@@H](O)C2=O (stereo partly specified) | 4.66 | 30.3 | 18.5 | 9 | 3 | 4
